Calls of active or inactive are those of the source.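 The calls were made as follows, unless noted: active = viability at or under a set limit in both replicates, limit being median viability minus 3 SD (cut at about 48% in these data, passing the limit was not always enough); inconclusive = at or under the limit in just one replicate; inactive = at or above the limit in both replicates.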
Legend:
[1] = Her2 expression decrease, cell viability multiplex – SKBR3 breast tumor cells, AlphaScreen, ATP viability, primary screen (AID 461;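 active = Her2 level under about 52% in both replicate screens, with viability over 70% of control, limit read from the data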;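 as to Her2 level: lower value means less Her2 protein in the cells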;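 as to viability: percent of carrier control wells set as 100% viability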); details: SKBR3 Her2 protein level, 18-24 h, measured here: SKBR3 viability, ATP luminescence, at 10 µM
[2] = biological target: Receptor tyrosine-protein kinase erbB-2 (Homo sapiens) (UniProt P04626); experiment: as above; details: 18-24 h, at 10 µM, stronger effect = lower value
Receptor tyrosine-protein kinase erbB-2 (Homo sapiens), sequence (P04626 whole entry, looked up): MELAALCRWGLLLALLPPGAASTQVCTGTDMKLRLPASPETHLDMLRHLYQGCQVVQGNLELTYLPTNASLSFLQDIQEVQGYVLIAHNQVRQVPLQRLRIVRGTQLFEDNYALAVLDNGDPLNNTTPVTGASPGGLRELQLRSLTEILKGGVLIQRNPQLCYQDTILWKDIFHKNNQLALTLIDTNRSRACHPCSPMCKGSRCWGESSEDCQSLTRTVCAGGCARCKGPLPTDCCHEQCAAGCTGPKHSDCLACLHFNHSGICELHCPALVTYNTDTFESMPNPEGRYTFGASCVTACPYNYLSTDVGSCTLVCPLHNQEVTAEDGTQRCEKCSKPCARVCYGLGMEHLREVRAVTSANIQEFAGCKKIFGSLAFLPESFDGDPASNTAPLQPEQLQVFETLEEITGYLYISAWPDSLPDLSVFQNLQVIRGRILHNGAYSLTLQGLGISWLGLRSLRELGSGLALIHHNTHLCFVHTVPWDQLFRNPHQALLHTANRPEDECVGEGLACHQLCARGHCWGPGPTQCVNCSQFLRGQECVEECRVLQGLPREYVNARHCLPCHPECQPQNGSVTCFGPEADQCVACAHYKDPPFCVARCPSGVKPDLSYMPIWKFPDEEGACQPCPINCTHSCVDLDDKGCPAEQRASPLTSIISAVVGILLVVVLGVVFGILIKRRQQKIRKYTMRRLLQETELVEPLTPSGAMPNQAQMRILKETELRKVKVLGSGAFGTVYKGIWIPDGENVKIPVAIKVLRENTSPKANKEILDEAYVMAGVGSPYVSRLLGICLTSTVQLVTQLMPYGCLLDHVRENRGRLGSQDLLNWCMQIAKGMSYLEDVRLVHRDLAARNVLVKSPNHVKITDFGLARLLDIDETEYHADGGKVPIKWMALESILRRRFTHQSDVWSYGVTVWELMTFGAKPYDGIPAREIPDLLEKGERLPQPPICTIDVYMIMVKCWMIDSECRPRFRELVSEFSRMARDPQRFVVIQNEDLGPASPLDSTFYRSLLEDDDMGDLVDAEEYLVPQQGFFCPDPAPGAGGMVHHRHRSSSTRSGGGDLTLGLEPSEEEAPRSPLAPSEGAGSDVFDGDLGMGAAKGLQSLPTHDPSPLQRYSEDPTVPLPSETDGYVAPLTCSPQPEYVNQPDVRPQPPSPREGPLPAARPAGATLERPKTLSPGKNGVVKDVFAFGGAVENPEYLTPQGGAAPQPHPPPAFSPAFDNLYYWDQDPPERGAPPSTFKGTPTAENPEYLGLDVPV

[3] = reduced viability of SK-BR-3 breast cancer cells – cell-based, 24 h, human, pilot screen (AID 572;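 active = viability at or below 10% of carrier control in both of two separate runs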;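 also: compound exposure lasted between 18 and 24 h rather than exactly 24 h; 100% = carrier-treated control wells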); details: SK-BR-3 viability, CellTiter-Glo luminescence, at 10 µM, stronger effect = lower value
[4] = HUVEC growth inhibition – cell-based, human, primary screen (AID 575;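 active = viability at or below 30% in both replicate assays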;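 also: 100% = median of untreated cell wells with 0.1% DMSO on each plate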); details: HUVEC proliferation, CellTiter-Glo luminescence, 72 h; at 10 µM; stronger effect = lower value
Outline: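 material = primary HUVEC, no more than 12 passages | input = 1250 cells per well | controls = vehicle and MePR control wells | measured by = CTG luminescence | times = 72 h compound incubation | format = collagen-coated 384-well format | read-out = % viability vs DMSO wells | doses = single 10 µM dose, 0.1% DMSO, from 5x medium stock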

[5] = H69AR cell proliferation blockers – human, duplicate replicates, primary screen (AID 580); details: H69AR lung tumor cells viability, ATP luminescence, 72 h; at 10 µM; stronger effect = lower value;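 also: 100% = mean luminescence of untreated wells and 0% = no signal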
[6] = MRP1 drug-resistance reversers in H69AR cells – cell-based, doxorubicin co-treatment, pilot screen (AID 601;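 active = viability loss from added drug above about 55%, and viability with drug at most 40%, in both replicates, limit read from the data, passing the limit was not always enough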); details: CellTiter-Glo, 72 h, at 10 µM; for differential viability (reversal): stronger effect = higher value
[7] = yeast transport mutant growth inhibition pilot in 384-well plates, post-Golgi transport modulator project (AID 636; in the data active = inhibition above about 31%); details: absorbance 615 nm, about 18 h, stronger effect = higher value
[8] = growth suppression of yeast trafficking mutant, preliminary HTS, modulators of trafficking downstream of Golgi apparatus project, 1536-format plate, OD 615 nm (AID 637; in the data active = inhibition above about 30%); details: yeast transport mutant growth, absorbance 615 nm, 18 h; stronger effect = higher value
[9] = H69AR cells + 2 uM doxorubicin, measured here: viability with 2 uM doxorubicin, stronger effect = lower value
[10] = H69AR cells, compound alone cytotoxicity

SMILES | viability [1] | Her2 level [2] | viability [3] | viability [4] | viability [5] | differential viability (reversal) ([6]; H69AR cells + 2 uM doxorubicin) | viability [6, 9] | viability [6, 10] | inhibition [7] | inhibition [8]
CCn1c(=O)cc(OCC(=O)NC2CCCCC2)c2ccccc21 | 86% | 98.5% (inactive) | 86% (inactive) | 91.5% (inactive) | 87% (inactive) | 9.56% (inactive) | 77.5% | 87% | -0.77% (inactive) | 0% (inactive)
Cn1c(=O)c2c(nc(SCCCO)n2Cc2ccccc2Cl)n(C)c1=O | 80.5% | 78.5% (inactive) | 80.5% (inactive) | 67.2% (inactive) | 79.3% (inactive) | 51.5% (inactive) | 27.9% | 79.3% | -1.6% (inactive) | 2.62% (inactive)
O=C(c1cccnc1)N1CCc2ccccc21 | 74% | 77.5% (inactive) | 74% (inactive) | 88.1% (inactive) | 95% (inactive) | -16.3% (inactive) | 111% | 95% | -5.68% (inactive) | -0.16% (inactive)
Cn1c(SCCN2CCCCC2)nnc1-c1ccccc1Br | 94.5% | 95.5% (inactive) | 94.5% (inactive) | 105% (inactive) | 105% (inactive) | 9.74% (inactive) | 95.3% | 105% | -4.4% (inactive) | 5.48% (inactive)
CC(=O)c1cc(C#N)c(SCC(=O)OC(C)C)nc1C | 102% | 80.5% (inactive) | 102% (inactive) | 88% (inactive) | 61.2% (inactive) | 23.3% (inactive) | 37.9% | 61.2% | -7.03% (inactive) | 5.67% (inactive)
O=C(CCNC(=O)Cn1ccc2ccccc2c1=O)NCCN1CCc2ccccc2C1 | 118% | 98% (inactive) | 118% (inactive) | 87.3% (inactive) | 91.8% (inactive) | 0.755% (inactive) | 91% | 91.8% | -7.63% (inactive) | -8.18% (inactive)
CN(C)c1cccc2c(S(=O)(=O)Nc3ccccn3)cccc12 | 96.5% | 95.5% (inactive) | 96.5% (inactive) | 109% (inactive) | 101% (inactive) | 2.54% (inactive) | 98.7% | 101% | -6.8% (inactive) | 1.43% (inactive)
c1cncc(-c2nnc(SCCSc3nnc(-c4cccnc4)o3)o2)c1 | 99.5% | 93% (inactive) | 99.5% (inactive) | 98.7% (inactive) | 91.9% (inactive) | 0.085% (inactive) | 91.8% | 91.9% | -5.68% (inactive) | -2.17% (inactive)
COc1ccc(-c2cc3nc4n(c(=O)c3s2)CCC4)cc1 | 129% | 101% (inactive) | 129% (inactive) | 103% (inactive) | 84.1% (inactive) | -4.84% (inactive) | 88.9% | 84.1% | -5% (inactive) | 3.44% (inactive)
COC(=O)CN(c1nc(C)c(Cl)c(OC)n1)S(=O)(=O)c1ccc(C)cc1 | 117% | 104% (inactive) | 117% (inactive) | 86.9% (inactive) | 84.9% (inactive) | 2.96% (inactive) | 81.9% | 84.9% | -3.64% (inactive) | -2.86% (inactive)
CC1(C)CC(=O)c2cnc(NCc3ccco3)nc2C1 | 99% | 107% (inactive) | 99% (inactive) | 114% (inactive) | 96.2% (inactive) | 11% (inactive) | 85.2% | 96.2% | -10.4% (inactive) | -8.83% (inactive)
C=CCSC1=C(C#N)C(c2ccccc2)CC(=O)N1 (stereo not given) | 106% | 93.5% (inactive) | 106% (inactive) | 114% (inactive) | 104% (inactive) | 6.72% (inactive) | 97.4% | 104% | -1.87% (inactive) | -4.35% (inactive)
O=C(NCc1cccnc1)C1CCCN(S(=O)(=O)c2ccc(Cl)cc2)C1 (stereo not given) | 102% | 96% (inactive) | 102% (inactive) | 77.1% (inactive) | 86.9% (inactive) | 1.95% (inactive) | 84.9% | 86.9% | -2.57% (inactive) | -1.75% (inactive)
COc1ccccc1N1CCN(C(=O)c2c(-c3c(Cl)cccc3Cl)noc2C)CC1 | 104% | 82.5% (inactive) | 104% (inactive) | 79% (inactive) | 105% (inactive) | 15% (inactive) | 90.3% | 105% | -5.95% (inactive) | 2.46% (inactive)
CCOc1ccc2nc(SCC#N)c(C#N)cc2c1 | 93% | 106% (inactive) | 93% (inactive) | 104% (inactive) | 100% (inactive) | 16.1% (inactive) | 84% | 100% | -3.2% (inactive) | -0.32% (inactive)
CCS(=O)(=O)N1CCC(C(=O)NC2CCCCCCC2)CC1 | 98% | 110% (inactive) | 98% (inactive) | 108% (inactive) | 97.5% (inactive) | 7.86% (inactive) | 89.6% | 97.5% | -0.51% (inactive) | -1.5% (inactive)

SMILES | viability [1] | Her2 level [2] | viability [3] | viability [4] | viability [5] | differential viability (reversal) ([6]; H69AR cells + 2 uM doxorubicin) | viability [6, 9] | viability [6, 10] | inhibition [7] | inhibition [8]
CCn1nnc(NC(=O)c2cc3ccccc3o2)n1 | 103% | 103% (inactive) | 103% (inactive) | 97.2% (inactive) | 101% (inactive) | 11.5% (inactive) | 90% | 101% | -4.19% (inactive) | -9% (inactive)
O=C(CN1C(=O)CCSc2ccccc21)Nc1ccccc1 | 113% | 94% (inactive) | 113% (inactive) | 111% (inactive) | 104% (inactive) | 15.9% (inactive) | 88.2% | 104% | -7.67% (inactive) | -7.78% (inactive)
COC(=O)c1ccc(CNC(=O)CSc2nc3sc(C)c(C)c3c(=O)n2C)o1 | 93.5% | 102% (inactive) | 93.5% (inactive) | 97.5% (inactive) | 98.5% (inactive) | 15.5% (inactive) | 82.9% | 98.5% | 0.65% (inactive) | -4.33% (inactive)
CCOc1c(C)cc2[nH]c(CCC(=O)O)nc2c1C | 123% | 103% (inactive) | 123% (inactive) | 95.4% (inactive) | 93.2% (inactive) | -1.08% (inactive) | 94.3% | 93.2% | -6.58% (inactive) | 14.4% (inactive)
c1ccc(CC2CCN(C(c3cccs3)c3nnnn3C3CCCC3)CC2)cc1 (stereo not given) | 102% | 128% (inactive) | 102% (inactive) | 91.9% (inactive) | 93.4% (inactive) | -0.24% (inactive) | 93.7% | 93.4% | 1.92% (inactive) | -0.63% (inactive)
COc1ccc(C)cc1S(=O)(=O)Nc1cccnc1 | 90.5% | 84.5% (inactive) | 90.5% (inactive) | 91.2% (inactive) | 88.4% (inactive) | 1.54% (inactive) | 86.9% | 88.4% | -4.19% (inactive) | 0.16% (inactive)
CCOC(=O)c1ccc(Oc2nc(SC)nc(N(C)C)n2)cc1 | 73.5% | 100% (inactive) | 73.5% (inactive) | 85% (inactive) | 107% (inactive) | 2.66% (inactive) | 105% | 107% | -1.54% (inactive) | -8.17% (inactive)
N#C/C(=C(/O)CN1CCOCC1)c1nc2ccccc2s1 | 89.5% | 145% (inactive) | 89.5% (inactive) | 99.3% (inactive) | 106% (inactive) | 5.77% (inactive) | 100% | 106% | 2.73% (inactive) | -13.8% (inactive)
O=C(CCS(=O)(=O)c1cccc2nsnc12)N1CCN(Cc2ccc3c(c2)OCO3)CC1 | 90.5% | 99% (inactive) | 90.5% (inactive) | 92.7% (inactive) | 94.4% (inactive) | -9.25% (inactive) | 104% | 94.4% | -6.71% (inactive) | -5.87% (inactive)
COc1ccc(C2CC(=O)c3c(C)nc(N4CCN(c5ccccc5)CC4)nc3C2)cc1 (stereo not given) | 90% | 88% (inactive) | 90% (inactive) | 98.5% (inactive) | 97.3% (inactive) | 19% (inactive) | 78.3% | 97.3% | 0.79% (inactive) | -5.9% (inactive)
CCOC(=O)Cc1c(C)c2c(O)cc(O)cc2oc1=O | 84.5% | 77.5% (inactive) | 84.5% (inactive) | 97.3% (inactive) | 99% (inactive) | 12.2% (inactive) | 86.8% | 99% | -6.27% (inactive) | 1.9% (inactive)
COc1ccc(OCC(=O)Nc2cccc3ncccc23)cc1 | 98% | 94.5% (inactive) | 98% (inactive) | 104% (inactive) | 91.4% (inactive) | 0.15% (inactive) | 91.2% | 91.4% | -3.73% (inactive) | 3.61% (inactive)
CCOC(=O)c1c(N)sc(C(=O)N2CCOCC2)c1C | 127% | 115% (inactive) | 127% (inactive) | 103% (inactive) | 98.9% (inactive) | 1.31% (inactive) | 97.6% | 98.9% | -7.07% (inactive) | -1.75% (inactive)
COCCCn1c(SCC(=O)Nc2cccc(C)n2)nnc1-c1ccco1 | 95% | 82.5% (inactive) | 95% (inactive) | 106% (inactive) | 98.5% (inactive) | 12.9% (inactive) | 85.6% | 98.5% | -3.6% (inactive) | -2.95% (inactive)
CC1CCCC(NC(=O)CSc2ncccc2C(=O)O)C1C (stereo not given) | 95% | 79% (inactive) | 95% (inactive) | 86.4% (inactive) | 87.8% (inactive) | 3.03% (inactive) | 84.7% | 87.8% | -4.61% (inactive) | -4.36% (inactive)
Cc1cc(C)nc(Sc2ccc3nnc(C(F)(F)C(F)(F)C(F)(F)F)n3n2)n1 | 83.5% | 86.5% (inactive) | 83.5% (inactive) | 99.6% (inactive) | 102% (inactive) | 14.1% (inactive) | 87.6% | 102% | -6.89% (inactive) | 3.93% (inactive)
